Experimental data taken from PMC3076632 (Journal of medicinal chemistry, 2011).

Tests used:
Assay type in all cases: cell-based
[1] = test system: p38 MAPK in the granulocytic population in whole human blood; assay: Phosflow flow cytometric assay for p38MAPK in whole human blood; conditions: ex vivo whole human blood, granulocytes, 15 minutes at 37°C, flow cytometry
Summary of the method: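 Heparinised fresh whole human blood was exposed to graded concentrations of test compound in saline for 15 min at 37°C. One-step erythrocyte lysis and leukocyte fixation, wash (500 g, 8 min), permeabilisation in ice-cold methanol for 30 min, two PBS washes. Staining for 60 min with PE-anti-phospho-p38 (pT180/pY182) mAb or matched PE mouse IgG1κ isotype control. Single-colour PE flow cytometry, 20,000 gated events.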

[2] = target: T1, human Nod1 (Homo sapiens, UniProt Q9Y239); assay: NF-κB induction in HEK-Blue cells; conditions: for Nod1-agonistic activity (in words): primary screen, NF-κB induction
T1 sequence (Q9Y239 1-953): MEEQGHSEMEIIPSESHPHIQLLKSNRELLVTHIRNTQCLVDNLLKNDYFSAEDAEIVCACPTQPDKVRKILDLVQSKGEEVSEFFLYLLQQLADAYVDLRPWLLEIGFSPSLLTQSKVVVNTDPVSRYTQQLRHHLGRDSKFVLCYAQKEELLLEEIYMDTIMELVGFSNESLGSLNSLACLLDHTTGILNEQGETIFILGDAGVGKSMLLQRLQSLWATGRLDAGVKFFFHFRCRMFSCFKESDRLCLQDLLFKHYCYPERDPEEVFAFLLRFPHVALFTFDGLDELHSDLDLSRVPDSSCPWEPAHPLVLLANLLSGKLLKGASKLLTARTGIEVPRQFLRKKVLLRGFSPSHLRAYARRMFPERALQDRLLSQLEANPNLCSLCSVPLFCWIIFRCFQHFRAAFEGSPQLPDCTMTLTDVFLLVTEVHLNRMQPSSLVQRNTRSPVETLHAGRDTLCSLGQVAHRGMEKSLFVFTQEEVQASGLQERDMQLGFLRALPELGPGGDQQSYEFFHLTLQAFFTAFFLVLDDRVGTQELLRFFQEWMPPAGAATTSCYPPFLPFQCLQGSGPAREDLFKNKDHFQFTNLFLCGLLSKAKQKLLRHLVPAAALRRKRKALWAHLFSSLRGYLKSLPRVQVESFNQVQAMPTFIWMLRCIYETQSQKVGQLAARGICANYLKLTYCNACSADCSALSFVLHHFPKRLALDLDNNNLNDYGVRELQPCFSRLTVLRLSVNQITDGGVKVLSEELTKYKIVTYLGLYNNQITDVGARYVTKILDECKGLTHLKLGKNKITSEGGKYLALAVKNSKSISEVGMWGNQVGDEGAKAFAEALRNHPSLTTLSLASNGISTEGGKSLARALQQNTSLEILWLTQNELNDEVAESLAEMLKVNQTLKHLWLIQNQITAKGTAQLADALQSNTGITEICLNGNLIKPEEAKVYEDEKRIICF
Summary of the method: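 HEK-Blue cells stably express secreted alkaline phosphatase (sAP) under NF-κB/AP-1 promoters. Cells were grown to confluency, then exposed to graded concentrations of test compound. Extracellular sAP in the supernatant, taken as proportional to Nod1-mediated NF-κB induction, was measured spectrophotometrically at 620 nm with an alkaline phosphatase-specific chromogen in the detection medium.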

[3] = test system: CD11b in the granulocytic population in whole human blood; assay: CD11b flow cytometric assay in whole human blood; conditions: ex vivo whole human blood, granulocytes, 1 hour at 37°C, flow cytometry
Summary of the method: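 Fresh anticoagulated whole human blood was incubated with graded dilutions of test compound for 1 h at 37°C, with saline negative controls. Samples were chilled on ice for 15 min, then stained with anti-CD11b/Mac-1 antibody for 30 min on ice so that only surface CD11b was labelled. Erythrocytes were lysed and leukocytes fixed in one step in pre-warmed lyse/fix buffer, then washed twice (200 g, 5 min). Single-colour PE flow cytometry, 20,000 gated events.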

[4] = test system: Human PBMCs; assay: Transcriptomal profiling; conditions: 20 μg/mL
Summary of the method: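 PBMCs from fresh heparinised human blood were stimulated with test compound at 20 μg/mL for 2 h; total RNA was extracted from treated and negative-control samples. 4 μg RNA per sample was hybridised to U133 plus 2.0 arrays. Chips passed QC (5′/3′ ratio < 3.0), were scaled to target intensity 500 and normalised, with absent-call genes filtered. Differential expression was defined as ≥2-fold change versus negative control.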

| Nod1-agonistic activity (in words) [2] | Compound | p38 MAPK upregulation (in words) [1] | CD11b upregulation (in words) [3] | further results |
| --- | --- | --- | --- | --- |
|  | CCCCCCCCCCCC(=O)N[C@H](CCC(=O)NC(CCCC(N)C(=O)O)C(=O)O)C(=O)O (stereo partly drawn) [Compound 16, 2-Amino-6-((R)-4-carboxy-4-dodecanamidobutanamido) heptanedioic acid] | upregulated in a dose-dependent manner | upregulated in a dose-dependent manner | EC50 [2]: ~0.03 nM |
|  | CCCCCCCCCCCCN(CCCCCCCCCCCC)[C@H](CCC(=O)NC(CCCC(N)C(=O)O)C(=O)O)C(=O)O (stereo partly drawn) [Compound 27, 2-Amino-6-((R)-4-carboxy-4-(didodecylamino)butanamido) heptanedioic acid] | more potent than 16 | more potent than 16 | pathway analysis of induced gene transcripts (in words) ([4]; IPA pathway analysis): activation of pathways involving signaling mediated by Triggering Receptor Expressed on Myeloid Cells 1; Fold change IL1B (interleukin 1, beta), up ([4]; probe set 39402_at, two hours, up): 4.45 fold; Fold change IL1RN (interleukin 1 receptor antagonist), up ([4]; probe set 212659_s_at, two hours, up): 8.19 fold; Fold change IL1RN (interleukin 1 receptor antagonist), up ([4]; probe set 216243_s_at, two hours, up): 7.54 fold; Fold change IL1RN (interleukin 1 receptor antagonist), up ([4]; probe set 216244_at, two hours, up): 8.27 fold |
| abrogation of activity | CCCCCCCCCCCC(=O)N[C@H](CCC(=O)NC(CCCCC(=O)O)C(=O)O)C(=O)O (stereo partly drawn) [Compound 67, 2-((R)-4-carboxy-4-dodecanamidobutanamido)heptanedioic acid] |  |  |  |
| abrogation of activity | CCCCCCCCCCCC(=O)N[C@H](CCC(=O)NCCCCCN)C(=O)O [Compound 69, (R)-5-((5-Aminopentyl)amino)-2-dodecanamido-5-oxopentanoic acid] |  |  |  |
| bereft of any activity | CCCCCCCCCCCC(=O)N[C@H](CCC(=O)N[C@H](CCCCN)C(=O)O)C(=O)O [Compound 73, (R)-6-Amino-2-((R)-4-carboxy-4-dodecanamidobutanamido) hexanoic acid] |  |  |  |
| inactive | N[C@H](CCC(=O)N[C@H](CCC[C@H](N)C(=O)O)C(=O)O)C(=O)O [γ-glutamyl-meso-diaminopimelic acid, reference compound] | inactive | inactive |  |
